Experimental data as given in ChEMBL document CHEMBL4265907, “Design, synthesis and pharmacological evaluation of N4,N6-disubstituted pyrimidine-4,6-diamine derivatives as potent EGFR inhibitors in non-small cell lung cancer” (Eur J Med Chem, 2018).
The source made the active and inactive calls. The rule behind the calls is not given here.

Key:
[1] = target: Epidermal growth factor receptor (Homo sapiens, UniProt P00533, DEL747/DEL747-750); experiment: Inhibition of N-terminal GST-tagged human EGFR del 747-750 mutant cytoplasmic domain expressed in baculovirus expression system using FAM-labeled peptide as substrate after 10 mins by mobility shift assay
[2] = target: T1, Epidermal growth factor receptor (Homo sapiens, UniProt P00533); experiment: Inhibition of N-terminal GST-tagged wild type human EGFR cytoplasmic domain (669 to 1210 residues) expressed in baculovirus expression system using FAM-labeled peptide as substrate after 10 mins by mobility shift assay
[3] = target: Fibroblast growth factor receptor 1 (Homo sapiens) (UniProt P11362); experiment: Inhibition of N-terminal GST-tagged human FGFR1 cytoplasmic domain (398 to 822 residues) expressed in baculovirus expression system at […] using FAM-labeled peptide as substrate after 10 mins by mobility shift assay relative to control
Procedure, shortened: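 Caliper mobility-shift kinase assay. Kinase in kinase base buffer was preincubated with compound for 10 min at room temperature. FAM-labelled peptide and ATP at Km were then added, and the reaction ran at 28 °C until quenched with buffer. Screening concentration was 1 µM. Percent inhibition = (max − conversion)/(max − min) × 100, with DMSO as max and a low control as min.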

BEAS-2B = experiment: Cytotoxicity against human BEAS2B cells after 72 hrs by MTT assay; type: cell-based
Procedure, shortened: (§1)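 Cells seeded at 3000/well in growth medium with 10% FBS and left overnight. Treated in triplicate for 72 h at nine concentrations (0.458 to 30,000 nM), with DMSO-only controls. MTT (5 mg/mL) added for the last 4 h, formazan dissolved in DMSO, absorbance read at 490 nm. IC50 from non-linear sigmoidal dose-response fit.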

NCI-H1975 [4] = experiment: Antiproliferative activity against human NCI-H1975 cells after 72 hrs by MTT assay; type: functional, cell-based; conditions: NCI-H1975, 72 h; procedure, shortened: as §1
A-431 [5] = experiment: Antiproliferative activity against human A431 cells after 72 hrs by MTT assay; type: functional, cell-based; conditions: A-431, 72 h; procedure, shortened: as §1
PC-9 = experiment: Antiproliferative activity against human PC9 cells after 72 hrs by MTT assay; type: functional, cell-based; conditions: PC-9, 72 h; procedure, shortened: as §1
NCI-H3255 [6] = experiment: Antiproliferative activity against human H3255 cells after 72 hrs by MTT assay; type: functional, cell-based; conditions: NCI-H3255, 72 h; procedure, shortened: as §1
HCC827 [7] = experiment: Antiproliferative activity against human HCC827 cells after 72 hrs by MTT assay; type: functional, cell-based; conditions: HCC827, 72 h; procedure, shortened: as §1
A-431 [8] = experiment: Induction of apoptosis in human A431 cells assessed as early apoptotic cells at 1000 nM after 48 hrs by Annexin V-FITC/PI staining based flow cytometry (reference value: 3.40%); type: functional
HCC827 [9] = experiment: Induction of apoptosis in human HCC827 cells assessed as necrotic cells at 500 nM after 48 hrs by Annexin V-FITC/PI staining based flow cytometry (reference value: 1.41%); type: functional
NCI-H3255 [10] = experiment: Induction of apoptosis in human H3255 cells assessed as viable cells after 48 hrs by Annexin V-FITC/PI staining based flow cytometry; type: functional, cell-based
A-431 [11] = experiment: Induction of apoptosis in human A431 cells assessed as early apoptotic cells after 48 hrs by Annexin V-FITC/PI staining based flow cytometry; type: functional, cell-based
Mus musculus [12] = experiment: In vivo inhibition of AKT phosphorylation in tumor of BALB/C nude mouse xenografted with human PC9 cells at 15 to 30 mg/kg, ip qd administered for 19 days by immunohistochemical analysis; type: functional, organism-based
HCC827 [13] = experiment: Induction of apoptosis in human HCC827 cells assessed as early apoptotic cells at 1000 nM after 48 hrs by Annexin V-FITC/PI staining based flow cytometry (reference value: 2.83%); type: functional
A-431 [14] = experiment: Induction of apoptosis in human A431 cells assessed as necrotic cells at 500 nM after 48 hrs by Annexin V-FITC/PI staining based flow cytometry (reference value: 4.16%); type: functional
NCI-H1975 [15] = experiment: Induction of apoptosis in human NCI-H1975 cells assessed as early apoptotic cells at 500 nM after 48 hrs by Annexin V-FITC/PI staining based flow cytometry (reference value: 2.07%); type: functional
NCI-H1975 [16] = experiment: Induction of apoptosis in human NCI-H1975 cells assessed as late apoptotic cells at 500 nM after 48 hrs by Annexin V-FITC/PI staining based flow cytometry (reference value: 1.91%); type: functional
HCC827 [17] = experiment: Induction of apoptosis in human HCC827 cells assessed as viable cells after 48 hrs by Annexin V-FITC/PI staining based flow cytometry; type: functional, cell-based
A-431 [18] = experiment: Induction of apoptosis in human A431 cells assessed as late apoptotic cells at 250 nM after 48 hrs by Annexin V-FITC/PI staining based flow cytometry (reference value: 2.11%); type: functional
A-431 [19] = experiment: Induction of apoptosis in human A431 cells assessed as necrotic cells at 1000 nM after 48 hrs by Annexin V-FITC/PI staining based flow cytometry (reference value: 4.16%); type: functional
NCI-H1975 [20] = experiment: Induction of apoptosis in human NCI-H1975 cells assessed as viable cells at 1000 nM after 48 hrs by Annexin V-FITC/PI staining based flow cytometry (reference value: 93.7%); type: functional; conditions: NCI-H1975, 48 h, read-out: Activity
[21] = target: T1, Epidermal growth factor receptor; experiment: Inhibition of EGFR in human A431 cells assessed as decrease in EGF-induced ERK1/2 phosphorylation by Western blot method; type: cell-based
Procedure, shortened: (§2)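 Cell lysates prepared in protein lysis buffer and cleared at 12,000 g for 10 min at 4 °C. 50 μg protein per lane was run on a gel, transferred to PVDF and immunoblotted, with GAPDH as the loading control.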

NCI-H3255 [22] = experiment: Induction of apoptosis in human H3255 cells assessed as necrotic cells at 1000 nM after 48 hrs by Annexin V-FITC/PI staining based flow cytometry (reference value: 7.06%); type: functional
Mus musculus [23] = experiment: In vivo inhibition of AKT phosphorylation in tumor of BALB/C nude mouse xenografted with human PC9 cells at 15 to 30 mg/kg, ip qd administered for 19 days by immunoblot method; type: functional, organism-based
[24] = target: T1, Epidermal growth factor receptor; experiment: Inhibition of EGFR in human H3255 cells assessed as decrease in EGF-induced AKT phosphorylation by Western blot method; type: cell-based; procedure, shortened: as §2
A-431 [25] = experiment: Induction of apoptosis in human A431 cells assessed as viable cells at 500 nM after 48 hrs by Annexin V-FITC/PI staining based flow cytometry (reference value: 90.3%); type: functional; conditions: A-431, 48 h, read-out: Activity
A-431 [26] = experiment: Induction of apoptosis in human A431 cells assessed as early apoptotic cells at 250 nM after 48 hrs by Annexin V-FITC/PI staining based flow cytometry (reference value: 3.40%); type: functional
NCI-H3255 [27] = experiment: Induction of apoptosis in human H3255 cells assessed as viable cells at 1000 nM after 48 hrs by Annexin V-FITC/PI staining based flow cytometry (reference value: 87.9%); type: functional; conditions: NCI-H3255, 48 h, read-out: Activity
HCC827 [28] = experiment: Induction of apoptosis in human HCC827 cells assessed as necrotic cells at 250 nM after 48 hrs by Annexin V-FITC/PI staining based flow cytometry (reference value: 1.41%); type: functional

Epidermal growth factor receptor (Homo sapiens, UniProt P00533, DEL747/DEL747-750), sequence (P00533 with tags, fused parts or gaps DEL747/DEL747-750 limits assumed): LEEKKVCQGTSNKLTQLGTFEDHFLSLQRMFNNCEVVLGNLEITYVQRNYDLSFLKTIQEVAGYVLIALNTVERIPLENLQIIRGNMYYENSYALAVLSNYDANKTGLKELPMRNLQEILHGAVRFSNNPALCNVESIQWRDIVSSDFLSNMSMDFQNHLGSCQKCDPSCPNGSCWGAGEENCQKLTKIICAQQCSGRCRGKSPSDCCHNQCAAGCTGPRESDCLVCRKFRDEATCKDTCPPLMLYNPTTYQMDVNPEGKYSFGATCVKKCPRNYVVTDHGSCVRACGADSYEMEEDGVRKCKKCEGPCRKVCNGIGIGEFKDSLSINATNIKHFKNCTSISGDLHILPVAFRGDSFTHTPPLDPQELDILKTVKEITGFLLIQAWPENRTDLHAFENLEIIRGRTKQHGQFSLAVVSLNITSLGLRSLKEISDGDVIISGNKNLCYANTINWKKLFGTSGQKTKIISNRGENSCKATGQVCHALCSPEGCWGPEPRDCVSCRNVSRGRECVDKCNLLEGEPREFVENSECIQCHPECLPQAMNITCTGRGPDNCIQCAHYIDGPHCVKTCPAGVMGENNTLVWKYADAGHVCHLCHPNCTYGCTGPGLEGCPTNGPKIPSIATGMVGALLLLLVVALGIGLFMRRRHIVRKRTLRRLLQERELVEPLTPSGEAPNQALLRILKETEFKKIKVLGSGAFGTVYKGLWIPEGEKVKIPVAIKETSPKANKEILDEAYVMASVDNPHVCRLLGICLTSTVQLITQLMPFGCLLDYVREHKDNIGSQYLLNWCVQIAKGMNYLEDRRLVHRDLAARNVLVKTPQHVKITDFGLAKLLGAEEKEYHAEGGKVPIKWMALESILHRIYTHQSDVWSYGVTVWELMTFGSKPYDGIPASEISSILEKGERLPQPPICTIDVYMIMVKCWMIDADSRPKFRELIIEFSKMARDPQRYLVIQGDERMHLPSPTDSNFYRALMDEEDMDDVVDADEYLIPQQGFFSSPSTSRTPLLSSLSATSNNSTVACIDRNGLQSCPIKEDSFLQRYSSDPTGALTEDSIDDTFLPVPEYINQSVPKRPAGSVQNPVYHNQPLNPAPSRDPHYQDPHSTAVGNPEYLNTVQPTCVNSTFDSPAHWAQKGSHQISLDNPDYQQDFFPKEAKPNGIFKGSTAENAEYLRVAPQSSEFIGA
T1 sequence (P00533 whole entry, the tested form may be a part): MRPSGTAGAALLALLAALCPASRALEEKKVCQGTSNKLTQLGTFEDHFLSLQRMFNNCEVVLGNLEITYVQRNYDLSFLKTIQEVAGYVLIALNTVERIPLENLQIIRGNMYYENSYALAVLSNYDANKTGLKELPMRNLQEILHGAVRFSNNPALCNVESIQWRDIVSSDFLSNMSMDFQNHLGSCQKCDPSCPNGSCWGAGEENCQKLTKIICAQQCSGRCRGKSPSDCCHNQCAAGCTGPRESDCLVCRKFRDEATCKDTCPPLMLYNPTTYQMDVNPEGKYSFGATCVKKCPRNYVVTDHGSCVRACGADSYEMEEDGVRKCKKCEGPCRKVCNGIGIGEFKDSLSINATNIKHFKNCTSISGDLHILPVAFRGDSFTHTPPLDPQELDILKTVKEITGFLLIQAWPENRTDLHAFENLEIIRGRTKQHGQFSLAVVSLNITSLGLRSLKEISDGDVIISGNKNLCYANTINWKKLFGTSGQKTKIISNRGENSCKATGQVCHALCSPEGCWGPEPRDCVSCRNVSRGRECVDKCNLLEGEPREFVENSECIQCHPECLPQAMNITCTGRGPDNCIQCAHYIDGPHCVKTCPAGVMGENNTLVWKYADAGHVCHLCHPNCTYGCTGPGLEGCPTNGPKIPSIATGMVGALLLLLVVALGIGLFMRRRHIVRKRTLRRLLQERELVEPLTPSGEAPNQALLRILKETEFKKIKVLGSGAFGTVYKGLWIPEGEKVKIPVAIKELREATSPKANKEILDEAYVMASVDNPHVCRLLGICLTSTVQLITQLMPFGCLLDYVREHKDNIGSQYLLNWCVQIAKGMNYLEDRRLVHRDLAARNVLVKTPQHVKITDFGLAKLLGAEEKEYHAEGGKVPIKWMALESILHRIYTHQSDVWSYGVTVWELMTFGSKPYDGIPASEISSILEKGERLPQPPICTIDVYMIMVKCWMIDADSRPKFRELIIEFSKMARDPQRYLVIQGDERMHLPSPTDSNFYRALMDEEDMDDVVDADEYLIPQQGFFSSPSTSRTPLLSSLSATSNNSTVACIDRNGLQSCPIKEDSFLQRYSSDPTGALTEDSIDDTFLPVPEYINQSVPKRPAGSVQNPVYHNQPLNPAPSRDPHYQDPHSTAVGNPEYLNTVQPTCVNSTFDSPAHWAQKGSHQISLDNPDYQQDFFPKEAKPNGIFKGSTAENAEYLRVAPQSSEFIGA

In the case of `CCOC(=O)c1ccc(Nc2cc(NC(=O)CCCC(=O)O)ncn2)cc1`, the IC50 [1] is reported as 0.021 µM, the IC50 [2] is reported as 0.048 µM and the inhibition [3] is reported as -5.3%.

`O=C(O)CCCC(=O)Nc1cc(Nc2cccc(Cl)c2)ncn1` was tested, and the IC50 (BEAS-2B) was 18 µM, the IC50 (NCI-H1975 [4]) was > 30 µM and the IC50 (A-431 [5]) was > 30 µM. For the same compound, the IC50 (PC-9) was 2 µM, the IC50 (NCI-H3255 [6]) was > 30 µM and the IC50 (HCC827 [7]) was 4.02 µM. The inhibition [3] was -8.8%.

`O=C(O)CCCC(=O)Nc1cc(N2CCOCC2)ncn1` showed an IC50 [1] of 0.011 µM, an IC50 [2] of 0.053 µM and an IC50 (BEAS-2B) of 17.9 µM. The IC50 (NCI-H1975 [4]) was 1.16 µM, the IC50 (A-431 [5]) was 0.78 µM and the IC50 (PC-9) was 0.56 µM. For the same compound, the IC50 (NCI-H3255 [6]) was 5.69 µM and the IC50 (HCC827 [7]) was 1.56 µM.

In the case of `COc1cccc(Nc2cc(NC(=O)CCCC(=O)O)ncn2)c1`, the IC50 [1] is reported as 0.012 µM, the IC50 [2] is reported as 0.037 µM and the inhibition [3] is reported as -5.5%.

With `COc1cccc(Nc2cc(Nc3cc(OC)ccc3OC)ncn2)c1` the Activity (A-431 [8]) was 18.1%, the Activity (HCC827 [9]) was 9.2% and the Activity (NCI-H3255 [10]) was “Dose-dependent effect”. For the same compound, the Activity (A-431 [11]) was “Dose-dependent effect”, the inhibition (Mus musculus [12]) was “Active” and the Activity (HCC827 [13]) was 19.6%. It also gave an Activity (A-431 [14]) of 5.66%, an IC50 (BEAS-2B) of 21.4 µM and an Activity (NCI-H1975 [15]) of 25%. For the same compound, the Activity (NCI-H1975 [16]) was 15.5%, the Activity (HCC827 [17]) was “Dose-dependent effect” and the IC50 (NCI-H1975 [4]) was 0.89 µM. The Activity (A-431 [18]) was 6.5%, the IC50 (A-431 [5]) was 0.74 µM and the Activity (A-431 [19]) was 3.61%. The viability at 1 µM (NCI-H1975 [20]) was 46.4%, the inhibition [21] was “Dose-dependent effect” and the IC50 (PC-9) was 0.45 µM. For the same compound, the Activity (NCI-H3255 [22]) was 6.35%, the inhibition (Mus musculus [23]) was “Active” and the IC50 (NCI-H3255 [6]) was 0.86 µM. The IC50 (HCC827 [7]) was 1.14 µM, the inhibition [24] was “Dose-dependent effect” and the viability at 0.5 µM (A-431 [25]) was 70.7%. For the same compound, the inhibition [3] was -9.3%, the Activity (A-431 [26]) was 10.8% and the viability at 1 µM (NCI-H3255 [27]) was 65.4%. For the same compound, the Activity (HCC827 [28]) was 12.4%.

With `COc1ccc(Nc2cc(NC(=O)c3ccccc3)ncn2)cc1` the IC50 [1] was 0.026 µM, the IC50 [2] was 0.081 µM and the IC50 (BEAS-2B) was 18.5 µM. It also gave an IC50 (NCI-H1975 [4]) of 11.4 µM, an IC50 (A-431 [5]) of 9.46 µM and an IC50 (PC-9) of 0.66 µM. The IC50 (NCI-H3255 [6]) was 8.88 µM, the IC50 (HCC827 [7]) was 5.35 µM and the inhibition [3] was 2.8%.
